Activity calls are given as the source filed them. The calls are words filed in the database; no cut-off is given here.
Experiments:
[1] = test system: Mammalian orthoreovirus 1; assay: Antiviral activity against Reovirus-1 infected in African green monkey Vero cells assessed as inhibition of virus-induced cytopathic effect after 3 to 6 days by MTS assay; type: functional, organism-based
Influenza A virus = assay: Antiviral activity against Influenza A virus (A/Puerto Rico/8/34(H1N1)) infected in MDCK cells assessed as protection against virus-induced reduction in cell viability after 3 to 6 days by MTS assay; type: functional, organism-based; conditions: A/Puerto Rico/8/1934(H1N1)
How it was run: (§1)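 MDCK cells seeded at 9000/well and infected one day later (semiconfluent) with 100 CCID50 virus. Medium was FCS-free Ultra MDCK with 2 μg/mL TPCK-trypsin. Serial five-fold compound dilutions (top 100 μM) were added with the virus, followed by 3–6 days at 35 °C. MTS read-out gave % protection versus virus and mock controls. EC50 was interpolated from semi-log curves; mean of two or three experiments.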

Influenza B virus = assay: Antiviral activity against Influenza B virus B/Ned/537/05 infected in MDCK cells assessed as protection against virus-induced reduction in cell viability after 3 to 6 days by MTS assay; type: functional, organism-based; conditions: B/Ned/537/05, MDCK; how it was run: as §1
MDCK = assay: Cytotoxicity against MDCK cells assessed as reduction in cell viability measured after 3 to 6 days by MTS assay; type: cell-based, Canis lupus familiaris; conditions: dog
How it was run: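 Mock-infected MDCK plates were run in parallel (FCS-free Ultra MDCK medium with TPCK-trypsin) with serial five-fold dilutions up to […], 35 °C for 3–6 days. CC50 was interpolated from semi-log dose-response curves; mean of two or three experiments.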

[2] = test system: Respiratory syncytial virus; assay: Antiviral activity against Respiratory syncytial virus Long infected in human HeLa cells assessed as inhibition of virus-induced cytopathic effect after 3 to 6 days by MTS based microscopy; type: functional, organism-based
Punta Toro virus = assay: Antiviral activity against Punta Toro virus infected in African green monkey Vero cells assessed as inhibition of virus-induced cytopathic effect after 3 to 6 days by MTS assay; type: functional, organism-based
Human alphaherpesvirus 2 = assay: Antiviral activity against Herpes simplex virus type 2 infected in human HEL299 cells assessed as inhibition of virus-induced cytopathic effect after 3 to 6 days by MTS assay; type: functional, organism-based
[3] = test system: Human immunodeficiency virus; assay: Antiviral activity against HIV; type: functional, organism-based
Vero = assay: Cytotoxicity against African green monkey Vero cells assessed as reduction in cell viability measured after 3 to 6 days by MTS assay; type: cell-based; conditions: chlorocebus sabaeus
[4] = Cytotoxicity against human HeLa cells assessed as alterations in normal cell morphology measured after 3 to 6 days by microscopic analysis; type: cell-based
How it was run: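 Mock-infected HeLa cultures in 2% FCS medium received serial five-fold dilutions […] for 3–6 days at 37 °C. MCC was the lowest concentration giving microscopically visible minimal change in cell morphology (rounding, shrinking, lysis).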

Human alphaherpesvirus 1 = assay: Antiviral activity against Herpes simplex virus type 1 infected in human HEL299 cells assessed as inhibition of virus-induced cytopathic effect after 3 to 6 days by MTS assay; type: functional, organism-based
Yellow fever virus = assay: Antiviral activity against Yellow fever virus infected in African green monkey Vero cells assessed as inhibition of virus-induced cytopathic effect after 3 to 6 days by MTS assay; type: functional, organism-based
[5] = Cytotoxicity against MDCK cells assessed as alterations in normal cell morphology measured after 3 to 6 days by microscopic analysis; type: cell-based, Canis lupus familiaris; conditions: dog
How it was run: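 Uninfected MDCK cultures in FCS-free Ultra MDCK medium with trypsin received five-fold compound dilutions (up to […]) for 3–6 days at 35 °C. Microscopy scored morphology, and MCC was taken as the lowest concentration causing minimal rounding, shrinking or lysis.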

[6] = test system: Vesicular stomatitis virus; assay: Antiviral activity against Vesicular stomatitis virus infected in human HEL299 cells assessed as inhibition of virus-induced cytopathic effect after 3 to 6 days by MTS assay; type: functional, organism-based
Coxsackievirus B4 = assay: Antiviral activity against Coxsackie B4 virus infected in human HeLa cells assessed as inhibition of virus-induced cytopathic effect after 3 to 6 days by MTS assay; type: functional, organism-based
Vaccinia virus = assay: Antiviral activity against Vaccinia virus infected in human HEL299 cells assessed as inhibition of virus-induced cytopathic effect after 3 to 6 days by MTS assay; type: functional, organism-based; conditions: Orthopoxvirus vaccinia
Human coronavirus 229E = assay: Antiviral activity against Human coronavirus 229E infected in human HEL299 cells assessed as inhibition of virus-induced cytopathic effect after 3 to 6 days by MTS assay; type: functional, organism-based
Human respirovirus 3 = assay: Antiviral activity against Parainfluenza virus 3 infected in African green monkey Vero cells assessed as inhibition of virus-induced cytopathic effect after 3 to 6 days by MTS assay; type: functional, organism-based
Human adenovirus 2 = assay: Antiviral activity against Human adenovirus type 2 infected in human HEL299 cells assessed as inhibition of virus-induced cytopathic effect after 3 to 6 days by MTS assay; type: functional, organism-based
Sindbis virus = assay: Antiviral activity against Sindbis virus infected in African green monkey Vero cells assessed as inhibition of virus-induced cytopathic effect after 3 to 6 days by MTS assay; type: functional, organism-based

Row | Structure (SMILES) | Activity [1] | EC50 (Influenza A virus) [µM] | EC50 (Influenza B virus) [µM] | CC50 (MDCK) [µM] | EC50 [2] [µM] | Activity (Punta Toro virus) | Activity (Human alphaherpesvirus 2) | Activity [3] | Activity (Vero) | MCC [4] [µM] | Activity (Human alphaherpesvirus 1) | Activity (Yellow fever virus) | MCC [5] [µM] | Activity [6] | Activity (Coxsackievirus B4) | Activity (Vaccinia virus) | Activity (Human coronavirus 229E) | Activity (Human respirovirus 3) | Activity (Human adenovirus 2) | Activity (Sindbis virus)
1 | CCCN1C(N)=NC(N)=NC12CCN(C(=O)c1c(C)noc1C)CC2 | inactive | > 100 | > 100 | > 100 | > 100 | inactive | inactive | inactive | Non-Toxic | > 100 | inactive | inactive | > 100 | inactive | inactive | inactive | inactive | inactive | inactive | inactive
2 | Cl.NC1=NC2(CCCN(Cc3ccccc3)C2)N(c2ccc(Cl)cc2)C(N)=N1 (stereo unspecified) | inactive | > 100 | > 100 | 45 | > 100 | inactive | inactive | inactive | Non-Toxic | 100 | inactive | inactive | 100 | inactive | inactive | inactive | inactive | inactive | inactive | inactive
3 | CCCCC(=O)N1CCC2(CC1)N=C(N)N=C(N)N2c1cccc(OC)c1 | inactive | > 100 | 28 | > 100 | > 100 | inactive | inactive | inactive | Non-Toxic | > 100 | inactive | inactive | ≥ 100 | inactive | inactive | inactive | inactive | inactive | inactive | inactive
4 | COCCN1C(N)=NC(N)=NC12CCN(S(=O)(=O)c1ccccc1)CC2 | inactive | > 100 | > 100 | > 100 | > 100 | inactive | inactive | inactive | Non-Toxic | > 100 | inactive | inactive | > 100 | inactive | inactive | inactive | inactive | inactive | inactive | inactive
5 | CCCN1C(N)=NC(N)=NC12CCN(S(=O)(=O)CCC)CC2 | inactive | > 100 | > 100 | > 100 | > 100 | inactive | inactive | inactive | Non-Toxic | > 100 | inactive | inactive | > 100 | inactive | inactive | inactive | inactive | inactive | inactive | inactive
6 | COc1cccc(N2C(N)=NC(N)=NC23CCN(C(=O)OC(C)(C)C)CC3)c1 | inactive | 87 | 39 | > 100 | > 100 | inactive | inactive | inactive | Non-Toxic | > 100 | inactive | inactive | ≥ 100 | inactive | inactive | inactive | inactive | inactive | inactive | inactive
7 | Cl.NC1=NC2(CCCN(Cc3ccccc3)C2)N(c2ccccc2)C(N)=N1 (stereo unspecified) | inactive | > 100 | > 100 | > 100 | > 100 | inactive | inactive | inactive | Non-Toxic | > 100 | inactive | inactive | > 100 | inactive | inactive | inactive | inactive | inactive | inactive | inactive
8 | CCCN1C(N)=NC(N)=NC12CCN(C(=O)C1CC1)CC2 | inactive | > 100 | > 100 | > 100 | > 100 | inactive | inactive | inactive | Non-Toxic | > 100 | inactive | inactive | > 100 | inactive | inactive | inactive | inactive | inactive | inactive | inactive
9 | NC(=O)c1ncn([C@@H]2O[C@H](CO)[C@@H](O)[C@H]2O)n1 [RIBAVIRIN] |  | 11 | 3.2 |  |  |  |  |  |  | > 250 |  |  | ≥ 20 |  |  |  |  |  |  | 
10 | NC1=NC2(CCNCC2)N(c2cccc(Cl)c2)C(N)=N1 | inactive | > 100 | > 100 | > 100 | > 100 | inactive | inactive | inactive | Non-Toxic | > 100 | inactive | inactive | > 100 | inactive | inactive | inactive | inactive | inactive | inactive | inactive
11 | COCCN1C(N)=NC(N)=NC12CCN(C(=O)NC1CCC(C)CC1)CC2 (stereo unspecified) | inactive | > 100 | > 100 | > 100 | > 100 | inactive | inactive | inactive | Non-Toxic | > 100 | inactive | inactive | > 100 | inactive | inactive | inactive | inactive | inactive | inactive | inactive
12 | NC12CC3CC(CC(C3)C1)C2 [AMANTADINE] |  | 26 | > 500 | > 500 |  |  |  |  |  |  |  |  | > 500 |  |  |  |  |  |  | 
13 | CC(=O)N[C@H]1[C@H]([C@H](O)[C@H](O)CO)OC(C(=O)O)=C[C@@H]1N=C(N)N [ZANAMIVIR] |  | 1.3 | 0.14 | > 100 |  |  |  |  |  |  |  |  | > 100 |  |  |  |  |  |  | 
14 | CC(N)C12CC3CC(CC(C3)C1)C2 (stereo unspecified) [RIMANTADINE] |  | 28 | > 500 | > 500 |  |  |  |  |  |  |  |  | ≥ 500 |  |  |  |  |  |  | 

Reference: ChEMBL document CHEMBL4152296, “Synthesis, biological evaluation and molecular modeling of novel azaspiro dihydrotriazines as influenza virus inhibitors targeting the host factor dihydrofolate reductase (DHFR)” (Eur J Med Chem, 2018)
